According to ChEMBL document CHEMBL3994574, “Novel hamamelitannin analogues for the treatment of biofilm related MRSA infections-A scaffold hopping approach” (Eur J Med Chem, 2017):
pEC50: −log10 of the molar value.

Legend:
Staphylococcus aureus = assay: Growth inhibition of methicillin-resistant Staphylococcus aureus Mu50 after 20 hrs by broth microdilution method
Outline: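 MRSA Mu50 grown in Mueller-Hinton broth at 37 °C, aerobic. MIC found in triplicate in flat-bottom 96-well plates, using a procedure from earlier work. Highest concentration tested was […].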

[1] = system: Staphylococcus aureus subsp. aureus Mu50; assay: Inhibition of quorum sensing system in methicillin-resistant Staphylococcus aureus Mu50 assessed as potentiation of vancomycin-mediated reduction in CFU/biofilm at 100 uM after 24 hrs (reference value: 30 +/- 14%)
[2] = system: Staphylococcus aureus subsp. aureus Mu50; assay: Inhibition of quorum sensing system in methicillin-resistant Staphylococcus aureus Mu50 assessed as potentiation of vancomycin-mediated reduction in CFU/biofilm at 100 uM preincubated for 20 hrs followed by vancomycin addition measured after 24 hrs (reference value: 30 +/- 14%)
[3] = Inhibition of quorum sensing system in methicillin-resistant Staphylococcus aureus Mu50 assessed as potentiation of vancomycin-mediated reduction in CFU/biofilm after 24 hrs; set-up: species or system Staphylococcus aureus subsp. aureus Mu50
[4] = Inhibition of quorum sensing system in methicillin-resistant Staphylococcus aureus Mu50 assessed as potentiation of vancomycin-mediated reduction in CFU/biofilm preincubated for 20 hrs followed by vancomycin addition measured after 24 hrs; set-up: species or system Staphylococcus aureus subsp. aureus Mu50

For O=C(NC[C@H]1CN(C(=O)c2ccccc2Cl)CCO1)c1ccccc1, the MIC (Staphylococcus aureus) was > 500 µM, the inhibition [1] was 41% and the inhibition [2] was -7%.
In the case of O=C(NC[C@@H]1CO[C@H](CNC(=O)c2ccccc2Cl)CO1)c1ccccc1, the MIC (Staphylococcus aureus) was > 500 µM, the inhibition [1] was 91% and the inhibition [2] was 95%. It also gave a pEC50 [3] of 4.88 and a pEC50 [4] of 5.25.
With O=C(NC[C@H]1CN(C(=O)c2ccccc2)CCO1)c1ccccc1Cl the MIC (Staphylococcus aureus) was > 500 µM, the inhibition [1] was 51% and the inhibition [2] was -6%.
For O=C(NC[C@@H]1C[C@H](CNC(=O)c2ccccc2Cl)CN1)c1ccccc1, the MIC (Staphylococcus aureus) was > 500 µM, the inhibition [1] was 50% and the inhibition [2] was 54%.
With O=C(NC[C@]1(O)CO[C@H](CNC(=O)c2ccccc2Cl)C1)c1ccccc1 the MIC (Staphylococcus aureus) was > 500 µM, the inhibition [1] was 65% and the inhibition [2] was 21%.
For O=C(NC[C@]1(O)CO[C@H](CNC(=O)c2ccccc2Cl)[C@H]1O)c1ccccc1, the MIC (Staphylococcus aureus) was > 500 µM, the inhibition [1] was 92% and the inhibition [2] was 88%. For the same compound, the pEC50 [3] was 5.10 and the pEC50 [4] was 6.41.
In the case of O=C(NC[C@@H]1CN[C@H](CNC(=O)c2ccccc2Cl)C1)c1ccccc1, the MIC (Staphylococcus aureus) was > 500 µM, the inhibition [1] was 47% and the inhibition [2] was 62%.
For O=C(OC[C@H]1OC(O)[C@@](O)(COC(=O)c2cc(O)c(O)c(O)c2)[C@@H]1O)c1cc(O)c(O)c(O)c1 (stereo not given in full) [HAMAMELITANNIN], the MIC (Staphylococcus aureus) was > 500 µM, the inhibition [1] was 57% and the inhibition [2] was 57%. It also gave a pEC50 [3] of 3.78 and a pEC50 [4] of 3.84.
For O=C(NC[C@@H]1O[C@H](CNC(=O)c2ccccc2Cl)[C@@H](O)[C@H]1O)c1ccccc1, the MIC (Staphylococcus aureus) was > 500 µM, the inhibition [1] was 95% and the inhibition [2] was 93%. It also gave a pEC50 [3] of 5.43 and a pEC50 [4] of 5.59.
